Compound activity deposited in PubChem BioAssay by several laboratories.
NOD2-RIPK2 inh: NOD2-RIPK2 binding disruptors in cells, primary screen, fluorescence, CHO cells, BLA complementation. Receptor-interacting serine/threonine-protein kinase 2 (Homo sapiens), O43353. CCF4 ratio. inhibition, % at 4.98 µM. 360,000 compounds, 0.38% hits; in the data active = inhibition above about 21%;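 also: 0% = vehicle only and 100% = reference blocker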
Target sequence (O43353 whole entry, looked up): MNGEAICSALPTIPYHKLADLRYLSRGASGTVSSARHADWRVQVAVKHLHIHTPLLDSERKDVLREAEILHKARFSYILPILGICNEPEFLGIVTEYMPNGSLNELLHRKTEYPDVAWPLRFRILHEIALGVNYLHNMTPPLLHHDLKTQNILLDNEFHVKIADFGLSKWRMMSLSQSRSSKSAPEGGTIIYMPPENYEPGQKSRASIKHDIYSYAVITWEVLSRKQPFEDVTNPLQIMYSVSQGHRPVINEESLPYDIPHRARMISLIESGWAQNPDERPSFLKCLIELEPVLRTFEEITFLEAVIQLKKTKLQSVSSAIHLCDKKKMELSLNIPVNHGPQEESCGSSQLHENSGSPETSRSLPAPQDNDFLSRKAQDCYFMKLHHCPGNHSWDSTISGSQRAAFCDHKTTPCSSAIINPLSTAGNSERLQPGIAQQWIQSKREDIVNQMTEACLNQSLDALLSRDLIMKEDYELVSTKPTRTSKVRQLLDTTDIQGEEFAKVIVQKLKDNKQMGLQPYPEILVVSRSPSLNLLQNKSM
Hep lipid drop: inhibitors of hepatocyte lipid droplet formation, primary screen, imaging, high-throughput imaging, BODIPY stain. AML12 mouse hepatocytes, oleate lipid droplets. inhibition, % at 6.5 µM. 240,000 compounds, 0.4% hits;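 active = lipid droplet intensity inhibited by at least 50%, with more than 500 cells counted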
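System: AML12 hepatocytes (mouse). Probe or stimulus: oleic acid at 100 µM to induce lipid droplet formation. Times: overnight treatment with compound plus oleate. Detection: Image-based BODIPY and DAPI two-channel analysis. Evaluation: percent inhibition of filter-corrected integrated lipid droplet intensity per well.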
SR-BI HDL uptake: inhibitors of SR-BI mediated HDL lipid uptake, primary screen, ldlA[mSR-BI] cells, fluorescence, single point; 320,000 compounds, 0.96% hits; Scavenger receptor class B member 1 (Mus musculus), Q61009; inhibition, % at 12.5 µM; AID 488896, 2010; ldlA[mSR-BI] CHO cells, DiI-HDL uptake fluorescence, 3 h;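 active = mean replicate inhibition of at least 70% and a set share of replicates each scoring 70 or more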;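 also: 0% = median of neutral control wells and 100% = median of positive control wells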
SR-BI DiI-HDL act: activators of SR-BI mediated DiI-HDL uptake, primary screen, ldlA[mSR-BI] CHO cells, DiI fluorescence | 3 h; 100 = double the neutral-control signal | 320,000 compounds, 0.096% hits | activation, % at 12.5 µM;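 active = mean replicate activation of at least 60% and every replicate at or above 60%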;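 also: 0% = median plate neutral-control signal and 100% = twice that signal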
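Assay system: LDL receptor-deficient CHO ldlA cells overexpressing murine SR-BI / Medium: BSA-supplemented, HEPES-buffered Ham's F12, pH 7.4 / Probe or stimulus: DiI-labelled HDL at 10 µg/mL final / Timing: compound with DiI-HDL co-incubation, 3 h at 37 °C / Technique: bottom-read cell fluorescence after medium removal, ex 550/em 595 nm / Measure: HDL uptake via cellular fluorescence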
TLR4 MyD88 comp: inhibitors of TLR4-MyD88 association in cells, primary screen, cell-based, HeLa CL3-4, BLA complementation, FRET ratio; inhibition, % at 8.4 µM; Toll-like receptor 4 (Homo sapiens) + Myeloid differentiation primary response protein …; AID 861, 2007; 200,000 compounds, 0.18% hits; HeLa CL3-4 TLR4/MyD88 BLA complementation; in the data active = inhibition above about 25%;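 also: 0% = vehicle and 100% = reference inhibitor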
TLR9-MyD88 block: inhibitors of TLR9-MyD88 association in cells, primary screen, cell-based, CHO, BLA complementation, fluorescence; Toll-like receptor 9 (Homo sapiens) + Myeloid differentiation primary response protein …; CCF4 FRET ratio; inhibition, % at 4.98 µM; 340,000 compounds, 0.21% hits;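 active = inhibition above the mean over all tested compounds plus 3 SD, cut at about 21% in these data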;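 also: 0% = DMSO only wells and 100% = clavulanate BLA inhibitor control wells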
NOD2 RIPK2 conf: NOD2-RIPK2 binding disruptors, retest, confirmation, fluorescence, CHO cells, BLA complementation, triplicate | shares compounds with NOD2-RIPK2 inh | CCF4 FRET | inhibition, % at 4.98 µM | 1,200 compounds, 70% hits | AID 624370, 2012;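 active = mean inhibition across replicates above a set limit taken from the earlier primary screen, cut at about 21% in these data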;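 also: 0% = DMSO-only wells and the high end = clavulanate BLA-blocked wells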
NOD2 BLA counter: NOD2-RIPK2 counterscreen BLA reporter activity. shares compounds with NOD2-RIPK2 inh. CHO BLA reporter, CCF4 FRET ratio. inhibition, % at 4.98 µM. 1,200 compounds, 57% hits. AID 624371;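 active = mean inhibition above the low-control mean inhibition plus three low-control SD, cut at about 11% in these data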;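 also: 0% = DMSO only wells and 100% = clavulanate high control wells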
Active calls of the source: *; · = no result shown. Only some compounds are listed: those with a hit (about 1.6% of all), similar ones and a draw of the others.

SMILES | NOD2-RIPK2 inh | Hep lipid drop | SR-BI HDL uptake | SR-BI DiI-HDL act | TLR4 MyD88 comp | TLR9-MyD88 block | NOD2 RIPK2 conf | NOD2 BLA counter
Cc1ccc(-c2nn(-c3ccccc3)cc2CN(Cc2ccccc2)C(=O)c2ccco2)o1 | 36* | -12 | 5 | -5 | -3 | 8 | 2 | -7
CN1CCN(c2ccc(NC(=O)c3ccc([N+](=O)[O-])o3)cc2Cl)CC1 | 23* | -16 | · | · | · | 9 | 20 | 17*
CC(=O)/C(=N\Nc1ccccc1)Sc1cccc2cccnc12 | 8 | 1 | 1 | -1 | -12 | 2 | · | ·
O=[N+]([O-])c1ccc(Sc2ccncn2)c([N+](=O)[O-])c1 | 24* | · | · | · | · | 12 | 23* | -1
CN1C=CC(=O)[C@@H](OC(=O)Nc2ccc(Br)cc2)[C@H]1c1ccccc1Br | 23* | · | -36 | 36 | · | -4 | -2 | -6
CCCN1C(=O)S/C(=C/c2ccc(N3CCOCC3)o2)C1=O | 41* | 7 | 16 | -16 | · | 15 | 6 | 5
Cc1ccc(-c2cc(-c3n[nH]c(=S)o3)c3ccccc3n2)cc1 | 22* | 5 | -11 | 11 | 4 | 7 | 10 | 7
O=C(O)CNC(=O)/C(=C\c1ccc2c(c1)OCO2)NC(=O)c1ccc(Br)cc1 | -11 | 12 | -3 | 3 | -4 | · | · | ·
CCCN1C(=O)S/C(=C\c2ccc(N3CCOCC3)o2)C1=O | 25* | 6 | 19 | -19 | 19 | 19 | 13 | 7
O=C(c1cc(C2CCCCN2S(=O)(=O)c2ccc(F)cc2F)on1)N1CCOCC1 (stereo unspecified) | 1 | · | · | · | · | · | · | ·
O=C(CN1CCN(S(=O)(=O)c2ccc(Br)cc2)CC1)N/N=C/c1ccc(Cl)c([N+](=O)[O-])c1 | 33* | -3 | -36 | 36 | -4 | 16 | 32* | 4
Cc1cc(=O)oc2cc(OCC(=O)N3CCOCC3)c(Cl)cc12 | 2 | · | -6 | 6 | · | -8 | · | ·
O=[N+]([O-])c1c(NCCCO)cc(Sc2ccc(Cl)cc2)c2nonc12 | 8 | 8 | -12 | 12 | 0 | 9 | · | ·
O=C(NC(=S)Nc1sc2c(c1C(=O)O)CCCC2)c1ccccc1 | 35* | · | -4 | 4 | · | -1 | 1 | -7
Cc1cc(/C=C2\NC(=S)N(C)C2=O)ccc1N1CCCC1 | 18 | -5 | 48 | -48 | 23 | 16 | · | ·
CN(C(=O)C1CC1)C1CCS(=O)(=O)C1 (stereo unspecified) | -5 | · | -2 | 2 | · | 3 | · | ·
CCCCNc1c(-c2ccc(OC)c(Sc3ccc(OC)cc3)c2)nc2cnccn12 | 28* | · | 33 | -33 | · | 19 | 33* | 37*
COC(=O)CCS(=O)(=O)c1nc(-c2ccccc2)cc(C(F)(F)F)n1 | 44* | 3 | 7 | -7 | 15 | 19 | 59* | 13*
Cc1occc1C(=O)N/N=C/C=C/c1ccc(N(C)C)cc1 | 27* | -11 | 12 | -12 | · | 11 | 37* | 37*
Nc1c2c(nc3ccc(Br)cc13)N(c1ccccc1)CC2 | -1 | 27 | 67 | -67 | -14 | -4 | · | ·
O=CNc1ccc2c3c(cccc13)-c1ccccc1-2 | 29* | · | 14 | -14 | · | 1 | 24* | 38*
